Data reported in ChEMBL document CHEMBL4229460, “Design and biological evaluation of novel hybrids of 1, 5-diarylpyrazole and Chrysin for selective COX-2 inhibition” (Bioorg Med Chem, 2018).

Tests used:
MCF7 = test: Antiproliferative activity against human MCF7 cells after 48 hrs by MTT assay; assay type: functional, cell-based; conditions: MCF7, 48 h
HeLa [1] = test: Cell cycle arrest in human HeLa cells assessed as accumulation at G1 phase at 5 uM after 24 hrs by propidium iodide staining based flow cytometry (reference value: 55.51%); assay type: functional
HeLa [2] = test: Cell cycle arrest in human HeLa cells assessed as accumulation at G2/M phase at 2.5 uM after 24 hrs by propidium iodide staining based flow cytometry (reference value: 21.45%); assay type: functional
HeLa [3] = test: Induction of apoptosis in human HeLa cells assessed as early apoptotic cells at 5 uM after 24 hrs by Annexin-V-FITC/propidium iodide staining based flow cytometry (reference value: 1.24 to 2.98%); assay type: functional
Method in brief: (§1)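 HeLa seeded at 2 × 10⁵ cells/well. Dose series was 0, 1.25, 2.5, 5 and 10 μM for 24 h; time course was 5 μM for 12, 24, 36 or 48 h. Trypsinized and washed in ice-cold PBS, then stained in binding buffer with Annexin V-FITC and PI for 10 min in the dark. Flow cytometry scored early (Annexin⁺/PI⁻) and late (Annexin⁺/PI⁺) apoptotic cells.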

HeLa [4] = test: Disruption of mitochondrial membrane potential in human HeLa cells assessed as intact mitochondrial membrane at 2.5 uM after 12 hrs by JC1 staining based flow cytometry (reference value: 99.2%); assay type: functional
HeLa [5] = test: Induction of apoptosis in human HeLa cells assessed as early apoptotic cells at 2.5 uM after 24 hrs by Annexin-V-FITC/propidium iodide staining based flow cytometry (reference value: 2.98%); assay type: functional; method in brief: as §1
HeLa [6] = test: Induction of apoptosis in human HeLa cells assessed as late apoptotic cells at 5 uM after 36 hrs by Annexin-V-FITC/propidium iodide staining based flow cytometry (reference value: 2.57%); assay type: functional; method in brief: as §1
HeLa [7] = test: Induction of apoptosis in human HeLa cells assessed as early apoptotic cells at 5 uM after 36 hrs by Annexin-V-FITC/propidium iodide staining based flow cytometry (reference value: 1.24%); assay type: functional; method in brief: as §1
HeLa [8] = test: Induction of apoptosis in human HeLa cells assessed as live cells at 5 uM after 24 hrs by Annexin-V-FITC/propidium iodide staining based flow cytometry (reference value: 94.6 to 95.1%); assay type: functional; method in brief: as §1
HeLa [9] = test: Disruption of mitochondrial membrane potential in human HeLa cells assessed as collapse of the mitochondrial membrane potential at 10 uM after 12 hrs by JC1 staining based flow cytometry (reference value: 0.768%); assay type: functional
HeLa [10] = test: Induction of apoptosis in human HeLa cells assessed as live cells at 5 uM after 48 hrs by Annexin-V-FITC/propidium iodide staining based flow cytometry (reference value: 95.1%); assay type: functional; method in brief: as §1
HeLa [11] = test: Disruption of mitochondrial membrane potential in human HeLa cells assessed as intact mitochondrial membrane at 5 uM after 12 hrs by JC1 staining based flow cytometry (reference value: 99.2%); assay type: functional
HEK-293T = test: Cytotoxicity against human 293T cells after 48 hrs by MTT assay; assay type: cell-based
HeLa [12] = test: Induction of apoptosis in human HeLa cells assessed as late apoptotic cells at 10 uM after 24 hrs by Annexin-V-FITC/propidium iodide staining based flow cytometry (reference value: 1.72%); assay type: functional; method in brief: as §1
HeLa [13] = test: Cell cycle arrest in human HeLa cells assessed as accumulation at S phase at 10 uM after 24 hrs by propidium iodide staining based flow cytometry (reference value: 18.16%); assay type: functional
[14] = target: Prostaglandin G/H synthase 1 (Homo sapiens, UniProt P23219); test: Inhibition of COX1 (unknown origin) using arachidonic acid as substrate pretreated for 10 mins followed by substrate addition and measured after 2 mins by ELISA; assay type: ADME
Sequence of Prostaglandin G/H synthase 1 (P23219 whole entry): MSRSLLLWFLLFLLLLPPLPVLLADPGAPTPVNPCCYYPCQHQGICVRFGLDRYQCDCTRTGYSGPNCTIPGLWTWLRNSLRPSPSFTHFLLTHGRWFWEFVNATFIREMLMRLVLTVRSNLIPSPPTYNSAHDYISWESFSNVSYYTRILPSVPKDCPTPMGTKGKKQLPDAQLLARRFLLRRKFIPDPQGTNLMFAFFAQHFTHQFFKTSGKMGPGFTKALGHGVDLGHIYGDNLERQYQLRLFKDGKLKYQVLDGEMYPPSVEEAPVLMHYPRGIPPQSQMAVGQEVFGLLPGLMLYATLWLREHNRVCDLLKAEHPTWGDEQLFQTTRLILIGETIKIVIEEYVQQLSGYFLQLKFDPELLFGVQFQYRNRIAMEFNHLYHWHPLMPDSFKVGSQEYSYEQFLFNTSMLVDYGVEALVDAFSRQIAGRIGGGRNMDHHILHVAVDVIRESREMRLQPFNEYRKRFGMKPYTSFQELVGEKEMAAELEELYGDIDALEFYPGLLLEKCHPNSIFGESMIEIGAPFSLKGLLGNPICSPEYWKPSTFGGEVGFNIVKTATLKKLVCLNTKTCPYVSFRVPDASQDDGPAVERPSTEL

HeLa [15] = test: Induction of apoptosis in human HeLa cells assessed as late apoptotic cells at 1.25 uM after 24 hrs by Annexin-V-FITC/propidium iodide staining based flow cytometry (reference value: 1.72%); assay type: functional; method in brief: as §1
HeLa [16] = test: Disruption of mitochondrial membrane potential in human HeLa cells assessed as collapse of the mitochondrial membrane potential at 1.25 uM after 12 hrs by JC1 staining based flow cytometry (reference value: 0.768%); assay type: functional
HeLa [17] = test: Induction of apoptosis in human HeLa cells assessed as necrotic cells at 5 uM after 12 hrs by Annexin-V-FITC/propidium iodide staining based flow cytometry (reference value: 1.12%); assay type: functional; method in brief: as §1
HeLa [18] = test: Induction of apoptosis in human HeLa cells assessed as live cells at 5 uM after 12 hrs by Annexin-V-FITC/propidium iodide staining based flow cytometry (reference value: 95.1%); assay type: functional; method in brief: as §1
HeLa [19] = test: Induction of apoptosis in human HeLa cells assessed as live cells at 2.5 uM after 24 hrs by Annexin-V-FITC/propidium iodide staining based flow cytometry (reference value: 94.6%); assay type: functional; method in brief: as §1
HeLa [20] = test: Cell cycle arrest in human HeLa cells assessed as accumulation at S phase at 1.25 uM after 24 hrs by propidium iodide staining based flow cytometry (reference value: 18.16%); assay type: functional
HeLa [21] = test: Induction of apoptosis in human HeLa cells assessed as live cells at 1.25 uM after 24 hrs by Annexin-V-FITC/propidium iodide staining based flow cytometry (reference value: 94.6%); assay type: functional; method in brief: as §1
HeLa [22] = test: Induction of apoptosis in human HeLa cells assessed as late apoptotic cells at 5 uM after 48 hrs by Annexin-V-FITC/propidium iodide staining based flow cytometry (reference value: 2.57%); assay type: functional; method in brief: as §1
HeLa [23] = test: Induction of apoptosis in human HeLa cells assessed as late apoptotic cells at 5 uM after 12 hrs by Annexin-V-FITC/propidium iodide staining based flow cytometry (reference value: 2.57%); assay type: functional; method in brief: as §1
HeLa [24] = test: Induction of apoptosis in human HeLa cells assessed as necrotic cells at 2.5 uM after 24 hrs by Annexin-V-FITC/propidium iodide staining based flow cytometry (reference value: 0.242%); assay type: functional; method in brief: as §1
HeLa [25] = test: Cell cycle arrest in human HeLa cells assessed as accumulation at G1 phase at 1.25 uM after 24 hrs by propidium iodide staining based flow cytometry (reference value: 55.51%); assay type: functional
HeLa [26] = test: Cell cycle arrest in human HeLa cells assessed as accumulation at G2/M phase at 1.25 uM after 24 hrs by propidium iodide staining based flow cytometry (reference value: 21.45%); assay type: functional
HeLa [27] = test: Induction of apoptosis in human HeLa cells assessed as late apoptotic cells at 5 uM after 24 hrs by Annexin-V-FITC/propidium iodide staining based flow cytometry (reference value: 1.72 to 2.57%); assay type: functional; method in brief: as §1

COc1ccc(-c2cc(COC(=O)COc3cc(O)c4c(=O)cc(-c5ccccc5)oc4c3)nn2-c2ccc(C)cc2)cc1
IC50 (MCF7): 3.23 µM
Activity (HeLa [1]): 72.83%
Activity (HeLa [2]): 9.58%
Activity (HeLa [3]): 31.6 - 34.7%
Activity (HeLa [4]): 93.4%
Activity (HeLa [5]): 16.6%
Activity (HeLa [6]): 7.82%
Activity (HeLa [7]): 40.4%
Activity (HeLa [8]): 43.7 - 57.3%
Activity (HeLa [9]): 13.3%
Activity (HeLa [10]): 18.1%
Activity (HeLa [11]): 90.5%
IC50 (HEK-293T): 194 µM
Activity (HeLa [12]): 11.5%
Activity (HeLa [13]): 14.82%
IC50 [14]: 47.5 µM
Activity (HeLa [15]): 5.16%
Activity (HeLa [16]): 3.1%
Activity (HeLa [17]): 1.71%
Activity (HeLa [18]): 67.7%
Activity (HeLa [19]): 74.5%
Activity (HeLa [20]): 17.96%
Activity (HeLa [21]): 83.2%
Activity (HeLa [22]): 7.54%
Activity (HeLa [23]): 7.07%
Activity (HeLa [24]): 0.332%
Activity (HeLa [25]): 62.63%
Activity (HeLa [26]): 13.65%
Activity (HeLa [27]): 0.9 - 7.15%
